Assay outcomes: PubChem, several laboratories
HUVEC inhibit = inhibitors of human endothelial cell proliferation | HUVEC proliferation, CellTiter-Glo luminescence, 72 h; hits give low values | viability, % at 10 µM (by protocol) | 86,000 compounds, 1.1% hits;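 active = viability at or below 30%; inactive = viability above 30%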
Jurkat tox 60K = reduces viability or proliferation of Jurkat cells | Jurkat E6.1 viability, ATP luminescence, 48 h | inhibition, % at 4 µM | 56,000 compounds, 1.2% hits;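 active = inhibition above the mean inhibition of all tested compounds plus 3 SD, cut at about 28% in these data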
Lung fibro prol = blocks proliferation of human lung fibroblasts. LL 47 human lung fibroblast viability, ATP luminescence; hits give low values. viability, % at 10 µM. 85,000 compounds, 1.1% hits;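 active = viability at or below 50% in the single dose screen; inactive = viability above 50%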;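 also: compound exposure lasted 72 h before the ATP readout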
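Assay system: human lung fibroblast line LL 47, low passage. Input: 1,150 fibroblasts seeded per well. Times: overnight cell rest, 72 h compound treatment at 37 °C. Evaluation: % viability of median cell-only signal. Technique: luminescent ATP detection, CellTiter-Glo. Control set: cell-only wells, no compound.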
E coli WT exp = E. coli BW25113 growth inhibition, expanded screen; OD600 absorbance; 98,000 compounds, 0.15% hits; growth inhibition, % at 100 µM;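 active = growth inhibition above about 50% at one test dose, limit read from the data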;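 also: growth measured after 20 h incubation at 37 °C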
Ecoli tolC = E. coli tolC mutant growth inhibition; E. coli BW25113 tolC mutant growth, OD615; 65,000 compounds, 2.2% hits; growth inhibition, % at 10 µM (by protocol);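 active = growth inhibition at or above a cutoff equal to the mean over every tested compound plus 3 SD, cut at about 60% in these data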;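 also: growth measured after 20 h incubation at 37 °C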
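Test system: E. coli BW25113 ΔtolC::kan bacteria | Medium: Kanamycin-containing LB broth (50 µg/mL) | Dosing: One dose of 10 µM final | Times: 20 h incubation with compound, 37 °C | Detection: Optical density read at 615 nm | Read-out basis: Percent growth inhibition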
H69AR inhibit = blocks growth of human H69AR lung tumor cells | 85,000 compounds, 6% hits | H69AR lung tumor viability, ATP luminescence, 72 h; hits give low values | AID 598 | viability, % at 10 µM;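 active = viability at or below 40%; inactive = viability above 40%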;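 also: multidrug resistant small cell line overexpressing MRP-1 efflux transporter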
Hits are given with their value; – = inactive; · = no result shown. Most compounds without a hit are left out; they make up all but 6.4% or so of the library.

SMILES	HUVEC inhibit	Jurkat tox 60K	Lung fibro prol	E coli WT exp	Ecoli tolC	H69AR inhibit
COc1cccc(/C=N/Nc2snc(SC)c2C#N)c1O	–	·	–	·	·	20
CCCC1CCc2c(sc(N)c2C(N)=O)C1 (stereo not drawn)	–	·	–	–	·	–
COc1ccc(N2C(=O)CC(Sc3nc(C)cc(C)c3C#N)C2=O)cc1 (stereo not drawn)	–	·	–	·	·	–
CC1(C(=O)NC2CCCC2)CCC(=O)N1Cc1ccccc1Cl (stereo not drawn)	–	·	–	–	·	–
Cc1cc(C)c2c(=O)n(CC(=O)N3CCC(Cc4ccccc4)CC3)sc2n1	–	–	–	–	–	4.8
CCCCCCc1ccc(-c2ncc(N)cn2)cc1	–	51	–	–	100	–
COc1ccc(Cl)cc1S(=O)(=O)N1CCCC1	–	·	–	–	·	–
Nc1nnc(SCC(=O)N2CCN(Cc3ccccc3)CC2)s1	–	·	–	–	·	–
CCOc1cccc2cc(-c3nnc(NCc4ccco4)s3)c(=O)oc12	19.5	–	–	–	–	3.7
COc1cc2c(cc1OC)C(C)N(C(=O)C1COc3ccccc3O1)CC2 (stereo not drawn)	–	–	–	–	–	–
Cc1cc(C)n2nc(SCC(=O)c3cc(C)n(-c4cc(C)on4)c3C)nc2n1	–	33	–	–	–	–
O=C(NCc1cccnc1)c1ccc(COc2ccc3c(c2)CCC3)o1	–	–	–	–	–	6.4
COc1ccccc1C(=O)N1CCN(c2cccc(Cl)c2)CC1	–	·	46	–	–	–
CCCNC(=O)c1c(N)n(-c2ccc3c(c2)OCO3)c2nc3ccccc3nc12	–	–	7.6	–	–	8.6
CC(=O)C(CC(=O)N1CCCc2ccccc21)C(=O)Nc1ccc(F)cc1 (stereo not drawn)	–	·	–	–	·	–
COc1ccc2c(c1)nc1n2CN(CC2CCCO2)CN1Cc1ccccc1 (stereo not drawn)	–	–	–	·	–	25
COc1ccc(NC(=O)c2cnc(C)cn2)c2ncccc12	27	62	49	–	–	2.8
COc1cccc(-n2ccnc2SCC(=O)Nc2nccs2)c1	–	–	–	–	–	–
Cn1c(SCC(=O)NC(C)(C)C)nnc1-c1cnccn1	–	·	–	–	·	–
COc1ccc(-c2cc(-c3ccccc3)c(C#N)c(S(C)=O)n2)cc1 (stereo not drawn)	6.8	·	2.7	–	·	2.3
Cc1ccc(Cl)cc1NC(=O)CSC(N)=O	–	·	–	–	·	7.6
Cc1nc2oc(C(=O)c3ccc(Br)cc3)c(N)c2c2c1COC(C)(C)C2	–	·	–	–	–	–
CC1(C)CC(=O)C(C=NCC2CCN(C(=O)Nc3ccccc3)CC2)=C(O)C1	·	–	·	·	–	·
Cc1ccc(CNC(=O)CSc2n[nH]c(N)n2)cc1	–	–	–	–	–	–
O=C(Nc1ccc(N2CCN(C(=O)c3ccco3)CC2)cc1)c1cccc(F)c1	–	–	–	–	–	30
SMILES	HUVEC inhibit	Jurkat tox 60K	Lung fibro prol	E coli WT exp	Ecoli tolC	H69AR inhibit
Cc1cc(NCCN2CCOCC2)n2nc(C)c(-c3ccc(Cl)cc3)c2n1	–	–	–	–	–	12.0
Cc1cc(NCCN2CCOCC2)n2ncc(-c3ccccc3)c2n1	–	–	–	–	–	25.4
CCN1CCCC1CNC(=O)c1cc2c(-c3ccc(Cl)cc3)nn(C)c2s1 (stereo not drawn)	1.7	–	10.8	–	–	2.1
O=C(COC(=O)c1ccccc1NCc1ccco1)Nc1ccc2c(c1)OCO2	–	·	–	–	·	–
COc1ccccc1NC(=O)C1C2C=CC(O2)C1C(=O)O (stereo not drawn)	–	–	49.7	–	–	–
CCC(C)NC(=O)NC(=O)N(C1CCCCC1)S(C)(=O)=O (stereo not drawn)	–	·	–	–	·	–
COC(=O)Cc1[nH]n(-c2nc3ccccc3s2)c(=O)c1C(C)=O	–	·	–	–	·	–
Nc1nc(NC(=O)c2cccc(S(=O)(=O)N3CCCCCC3)c2)nc(-c2ccccc2)n1	–	·	24.9	–	–	5.3
COc1ccc([N+](=O)[O-])cc1NC(=S)NC(NC(=O)C(c1ccccc1)c1ccccc1)C(Cl)(Cl)Cl (stereo not drawn)	·	·	·	–	·	·
Cc1cc(C)c2nc(Cl)c(CN(Cc3ccco3)C(=O)Nc3ccccc3C)cc2c1	·	·	·	–	·	·
CSc1nc2ccc(S(=O)(=O)N3CCCCC3)cc2s1	–	·	–	–	·	–
COc1cccc(C(=O)Nc2ccccc2N2CCCC2)c1	–	–	–	–	–	–
N#CCC(=O)N1CCn2c1nc1ccccc12	–	–	–	–	–	–
Cc1cccnc1NC(=O)c1c(O)c2cccc3c2n(c1=O)CCC3	–	–	–	–	70	2.8
Cc1ccccc1NC(=O)c1c(O)c2cccc3c2n(c1=O)CC3	–	–	–	·	–	–
COc1ccc(S(=O)(=O)N2CCN(CC(=O)Nc3cccc(F)c3)CC2)cc1	–	–	–	–	–	–
Cc1nnc(-c2cnn(-c3ccccc3)c2N)n1Cc1ccc(F)cc1	·	·	·	–	·	·
CO/C([O-])=N/c1c[n+](-c2ccc(Cl)cc2)no1	–	·	–	–	·	–
CN1C(=O)CC(C(=O)Nc2ccc(F)cc2)SC1=Nc1ccc2c(c1)OCO2 (stereo not drawn)	–	–	–	–	–	–
Clc1ccc(OCc2nnc(SCCN3CCCCC3)n2Cc2ccco2)cc1	–	–	–	–	–	15
N#CC1=C(N)Oc2cc(N)ccc2C1C1CC=CCC1 (stereo not drawn)	–	56	–	–	–	29
COc1cc2c(cc1NC(=O)CSc1nnc(COc3ccc(Cl)cc3)n1C)oc1ccccc12	–	·	–	–	·	–
CC1(C)COCN1S(=O)(=O)c1ccc(C(=O)Nc2nnc(-c3ccc(Cl)s3)o2)cc1	·	–	·	–	99	·
O=C1NN(c2ccc(Cl)c(Cl)c2)C(=O)/C1=C/c1cccc(OC(=O)c2cccs2)c1	–	·	–	–	·	5.4
CCOc1ccc(Cl)cc1S(=O)(=O)n1cnc2ccccc21	–	51	–	–	–	20
